Results as given in ChEMBL document CHEMBL4425110, “ICI 56,780 Optimization: Structure-Activity Relationship Studies of 7-(2-Phenoxyethoxy)-4(1H)-quinolones with Antimalarial Activity” (J Med Chem, 2016).
Calls of active or inactive are those of the source. The rule behind the calls is not given here.

Assays:
Plasmodium falciparum [1] = experiment: Antimalarial activity against Plasmodium falciparum TM90-C2B; assay type: functional, organism-based
Plasmodium falciparum [2] = experiment: Antimalarial activity against Plasmodium falciparum W2; assay type: functional, organism-based
J774 = experiment: Cytotoxicity against mouse J774 cells; assay type: cell-based
Plasmodium falciparum [3] = experiment: Resistance index, ratio of EC50 for Plasmodium falciparum TM90-C2B to EC50 for Plasmodium falciparum W2; assay type: functional
Plasmodium berghei [4] = experiment: Antimalarial activity against Plasmodium berghei infected in mouse assessed as inhibition of parasitemia at 50 mg/kg, po administered as single dose measured on day 6 post drug exposure relative to untreated control; assay type: functional; conditions: 144 h
How it was run: (§1)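 Two infected mice per compound were each given a single oral dose of 50 mg/kg, suspended in PEG400, on day 1 post-exposure. Parasitemia was assessed on days 3 and 6 post-exposure.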

Plasmodium berghei [5] = experiment: Antimalarial activity against Plasmodium berghei infected in mouse assessed as inhibition of parasitemia at 50 mg/kg, po administered as single dose measured on day 3 post drug exposure relative to untreated control; assay type: functional; conditions: 72 h; how it was run: as §1
[6] = Liver blood index, ratio of EC50 for Plasmodium falciparum TM90-C2B to EC50 for Plasmodium berghei; assay type: functional
How it was run: (§2)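 Liver-stage EC50 measured in vitro against P. berghei. Liver blood index is the blood-stage EC50 divided by the P. berghei EC50, using either W2 or TM90-C2B as the blood-stage strain.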

[7] = Liver blood index, ratio of EC50 for Plasmodium falciparum W2 to EC50 for Plasmodium berghei; assay type: functional; how it was run: as §2
Plasmodium berghei [8] = experiment: Antimalarial activity against Plasmodium berghei; assay type: functional, organism-based
How it was run: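 In vitro liver-stage (exoerythrocytic) assay against P. berghei; the value is the EC50 (nM).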

[9] = Solubility in pH 6.5 buffer by HPLC based UV spectroscopy; assay type: physicochemical
Plasmodium berghei [10] = experiment: Antimalarial activity against GFP expressing Plasmodium berghei infected in mouse assessed as average time for mouse death at 10 mg/kg, po administered on days 3, 4 and 5 and measured on day 6 post drug exposure by Giemsa staining based modified Thompson test; assay type: functional
Plasmodium berghei [11] = experiment: Antimalarial activity against GFP expressing Plasmodium berghei infected in mouse assessed as inhibition of parasitemia at 10 mg/kg, po administered on days 3, 4 and 5 and measured on day 6 post drug exposure by Giemsa staining based modified Thompson test; assay type: functional; conditions: 144 h
Plasmodium berghei [12] = experiment: Antimalarial activity against GFP expressing Plasmodium berghei infected in mouse assessed as inhibition of parasitemia at 10 mg/kg, po administered on days 3, 4 and 5 and measured on day 13 post drug exposure by Giemsa staining based modified Thompson test; assay type: functional, organism-based

| Compound | EC50 (Plasmodium falciparum [1]) [nM] | EC50 (Plasmodium falciparum [2]) [nM] | EC50 (J774) [nM] | Ratio EC50 (Plasmodium falciparum [3]) | inhibition in vivo at 50 mg/kg (Plasmodium berghei [4]) [%] | inhibition in vivo at 50 mg/kg (Plasmodium berghei [5]) [%] | Ratio EC50 [6] | Ratio EC50 [7] | EC50 (Plasmodium berghei [8]) [nM] | solubility [9] [µM] | Time (Plasmodium berghei [10]) [days] | inhibition in vivo at 10 mg/kg (Plasmodium berghei [11]) [%] | Activity (Plasmodium berghei [12]) |
| --- | --- | --- | --- | --- | --- | --- | --- | --- | --- | --- | --- | --- | --- |
| COC(=O)c1c[nH]c2ccc(OCCCc3ccccc3)cc2c1=O | 3670 | 14.4 | 17100 | 255 | < 1 | 76.9 | 331 | 1.3 | 11.1 | – | – | – | – |
| COC(=O)c1c[nH]c2cc(OCCCc3ccccc3)ccc2c1=O | > 784 | 0.711 | 1480 | >1100 | 47.1 | 69.2 | – | 0.14 | 5.26 | – | – | – | – |
| CCCCc1cc2c(=O)c(C(=O)NCCO)c[nH]c2cc1OCCOc1ccccc1 | 5890 | 253 | > 20000 | 23.3 | < 1 | 40 | 460 | 19.8 | 12.8 | > 20 | – | – | – |
| CCCCc1cc2c(=O)c(CC)c[nH]c2cc1OCCOc1ccccc1 | 1.92 | 0.44 | 360 | 4.36 | 17.7 | 69.2 | 0.725 | 0.166 | 2.65 | – | – | – | – |
| COC(=O)c1c[nH]c2cc(OCCOc3ccccc3)c(Cl)cc2c1=O | 617 | 9.93 | > 20000 | 62.1 | < 1 | < 1 | 9790 | 158 | 0.063 | – | – | – | – |
| O=C1C(O)=C([C@H]2CC[C@H](c3ccc(Cl)cc3)CC2)C(=O)c2ccccc21 [ATOVAQUONE] | – | – | – | – | – | – | – | – | – | – | 30 | – | – |
| CCCCc1cc2c(=O)c(C(=O)OCC)c[nH]c2cc1OCCOc1ccccc1 | 100 | 0.143 | > 20000 | 699 | – | – | 14300 | 19.6 | 0.007 | – | – | – | – |
| CCCCc1cc2c(=O)c(I)c[nH]c2cc1OCCOc1ccccc1 | 6.04 | 1.23 | > 10000 | 4.91 | – | – | 2.37 | 0.482 | 2.55 | – | – | – | – |
| CCCCc1cc2c(=O)c(Br)c[nH]c2cc1OCCOc1ccccc1 | 48.7 | 4.64 | 8070 | 10.5 | – | – | 2.6 | 0.248 | 18.7 | – | – | – | – |
| COC(=O)c1c[nH]c2cc(OCCOc3ccccc3)c(C)cc2c1=O | 499 | 2.01 | > 20000 | 248 | – | – | 3.28 | 0.013 | 152 | – | – | – | – |
| COC(=O)c1c[nH]c2cc(OCCOc3ccccc3)ccc2c1=O | 73.6 | 2.8 | > 20000 | 26.3 | – | – | 257 | 9.79 | 0.286 | – | – | – | – |
| COC(=O)c1c[nH]c2cc(OCCOc3ccccc3)c(OC)cc2c1=O | 11.1 | 6.93 | > 20000 | 1.6 | – | – | 0.634 | 0.396 | 17.5 | – | – | – | – |
| CCCCc1cc2c(=O)c(Br)c(C)[nH]c2cc1OCCOc1ccccc1 | 12.2 | 2.6 | > 10000 | 4.69 | 49.5 | 100 | 5.75 | 1.23 | 2.12 | – | 13 | 61 | inactive |
| COC(=O)c1c[nH]c2cc(Oc3ccccc3)ccc2c1=O | 1950 | 16.6 | 9120 | 117 | 29.8 | 40 | 17.7 | 0.15 | 110 | – | – | – | – |
| CCCCc1cc2c(=O)c(C(=O)OC)c[nH]c2cc1OCCOc1ccccc1 | 7.89 | 0.039 | > 20000 | 202 | 49 | 76.9 | 152 | 0.75 | 0.052 | – | 13 | < 1 | – |
| COC(=O)c1c[nH]c2cc(OCCc3ccccc3)ccc2c1=O | 7740 | 139 | 17200 | 55.7 | < 1 | 60 | – | – | – | – | – | – | – |
| CCCCc1cc2c(=O)c(C(=O)O)c[nH]c2cc1OCCOc1ccccc1 | 1110 | 64 | > 20000 | 17.3 | – | – | 4160 | 240 | 0.267 | – | – | – | – |
| COC(=O)c1c[nH]c2ccc(OCCc3ccccc3)cc2c1=O | 3050 | 24.6 | 2200 | 124 | < 1 | 7.69 | 438 | 3.53 | 6.97 | – | – | – | – |
| CCCCc1cc2c(=O)c(C(=O)N(C)C)c[nH]c2cc1OCCOc1ccccc1 | > 6120 | 56.7 | 15300 | >108 | – | – | > 27.7 | 0.46 | 122 | – | – | – | – |
| CCCCc1cc2c(=O)cc[nH]c2cc1OCCOc1ccccc1 | 430 | 328 | > 20000 | 1.31 | – | – | 73.9 | 56.4 | 5.82 | – | – | – | – |
| COC(=O)c1c[nH]c2cc(OCCOc3ccccc3)c(Br)cc2c1=O | 847 | 4.47 | > 20000 | 189.5 | – | – | 2520 | 13.3 | 0.336 | – | – | – | – |
| COC(=O)c1c[nH]c2ccc(OCc3ccccc3)cc2c1=O | 1100 | 11.6 | 7590 | – | < 1 | – | 8.66 | 0.091 | 127 | – | – | – | – |
| COC(=O)c1c[nH]c2ccccc2c1=O | 6590 | 200 | > 20000 | 33 | – | – | 1810 | 54.8 | 3.65 | – | – | – | – |
| CCc1cc2c(=O)c(C(=O)OC)c[nH]c2cc1OCCOc1ccccc1 | 65.3 | 0.461 | > 20000 | 142 | – | – | 88.6 | 0.626 | 0.737 | – | – | – | – |
| CCCCc1cc2c(=O)c(Cl)c(C)[nH]c2cc1OCCOc1ccccc1 | 67.7 | 6.92 | > 10000 | 9.79 | – | – | 6.03 | 0.616 | 11.2 | – | – | – | – |
| CCCCc1cc2c(=O)c(I)c(C)[nH]c2cc1OCCOc1ccccc1 | 5.87 | 0.867 | – | 6.77 | 19.6 | 53.9 | – | – | – | – | – | – | – |
